Data on two compounds can be found in ChEMBL document CHEMBL4330142, “Eupatoriopicrin Inhibits Pro-inflammatory Functions of Neutrophils via Suppression of IL-8 and TNF-alpha Production and p38 and ERK 1/2 MAP Kinases” (J Nat Prod, 2019).

Assay [1] in a line: Anti-inflammatory activity in human PMN assessed as inhibition of fMLP/cytochalasin A-induced CD11b/CD18 expression by measuring CD11b/CD18 expression level at 2.5 uM preincubated for 30 mins followed by fMLP/cytochalasin A addition and measured after 30 mins by flow cytometry relative to control. The assay is classed as functional. More on the design: scale not given: the % may be the effect or the level left. The method, boiled down: (§1)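 Neutrophils preincubated with compound before stimulation with cytochalasin A combined with f-MLP; surface CD11b expression read by flow cytometry. Compounds from 10 mM DMSO stock diluted in buffer or RPMI 1640. Mean ± SEM of three experiments on neutrophils from independent donors, Dunnett's post hoc test versus stimulated control.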

Assay [2] is described as follows: Anti-inflammatory activity in human PMN assessed as inhibition of fMLP/cytochalasin A-induced CD11b/CD18 expression by measuring CD11b/CD18 expression level at 50 uM preincubated for 30 mins followed by fMLP/cytochalasin A addition and measured after 30 mins by flow cytometry relative to control. The assay is classed as functional. Further details: scale not given: the % may be the effect or the level left. The method, boiled down: as §1
A general note: A flow cytometer gives signals particle by particle.

In assay [3] the test system is Neutrophil. Nature of the assay: Inhibition of LPS-induced delay of apoptosis in human neutrophils assessed as viable cells at 2.5 uM preincubated for 1 hr followed by LPS stimulation and measured after 24 hrs by Annexin V-FITC/propidium iodide staining based flow cytometry (reference value: 75.4 +/- 1.1%). The assay is classed as functional. The note with it: read-out: Activity.

Assay [4] concerns Neutrophil. Put plainly: Inhibition of LPS-induced delay of apoptosis in human neutrophils assessed as early apoptotic cells at 2.5 uM preincubated for 1 hr followed by LPS stimulation and measured after 24 hrs by Annexin V-FITC/propidium iodide staining based flow cytometry (reference value: 13 +/- 1.9%). Type of assay: functional. Further details: scale not given: the % may be the effect or the level left.

The test system of assay [5] is Neutrophil. Nature of the assay: Inhibition of LPS-induced delay of apoptosis in human neutrophils assessed as late apoptotic cells at 2.5 uM preincubated for 1 hr followed by LPS stimulation and measured after 24 hrs by Annexin V-FITC/propidium iodide staining based flow cytometry (reference value: 9.5 +/- 1.8%). Further details: scale not given: the % may be the effect or the level left. Type of assay: functional.

Assay [6] has as its system Neutrophil. Put plainly: Inhibition of LPS-induced delay of apoptosis in human neutrophils assessed as necrotic cells at 2.5 uM preincubated for 1 hr followed by LPS stimulation and measured after 24 hrs by Annexin V-FITC/propidium iodide staining based flow cytometry (reference value: 2.1 +/- 0.4%). Further details: scale not given: the % may be the effect or the level left. Type of assay: functional.

Assay [7] relates to Neutrophil. Nature of the assay: Inhibition of LPS-stimulated IL-8 production in human neutrophils at 2.5 uM after 24 hrs by ELISA. Type of assay: functional, cell-based.
Assay [8] concerns Neutrophil. Nature of the assay: Inhibition of LPS-stimulated TNFalpha production in human neutrophils at 2.5 uM after 24 hrs by ELISA. Type of assay: functional, cell-based. An outline of the steps: (§2)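 Human neutrophils were preincubated with compound, then LPS-stimulated. TNF-α in the culture medium was measured by ELISA 24 h after LPS. Three separate experiments used neutrophils from independent donors, each assayed in duplicate; mean ± SEM; Dunnett's test versus the stimulated control.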
A general note: In an ELISA, binding on a coated surface is turned into a signal by an enzyme label.

Assay [9] deals with Neutrophil. Nature of the assay: Inhibition of LPS-stimulated TNFalpha production in human neutrophils at 50 uM after 24 hrs by ELISA. The assay is classed as functional, cell-based. The method, boiled down: as §2
In assay [10] the test system is Neutrophil. Nature of the assay: Inhibition of fMLP/cytochalasin A-stimulated elastase release in human neutrophils assessed as elastase level at 50 uM preincubated for 15 mins followed by fMLP/cytochalasin A stimulation and measured after 15 mins by SAAVNA substrate based spectrophotometric method (reference value: 100%). Further details: scale not given: the % may be the effect or the level left.

The species named for assay [11] is Homo sapiens. Put plainly: Anti-inflammatory activity in human PMN assessed as inhibition of fMLP/cytochalasin A-induced CD11b/CD18 expression at 2.5 uM preincubated for 30 mins followed by fMLP/cytochalasin A addition and measured after 30 mins by flow cytometry. Type of assay: functional. An outline of the steps:
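Freshly isolated human PMNs were preincubated with compound, then stimulated with cytochalasin A plus f-MLP. Surface CD11b was read by FACS relative to the stimulated control. Three separate experiments used neutrophils from independent donors; mean ± SEM. Compounds came from 10 mM DMSO stocks diluted in Ca2+-free HBSS/PBS pH 7.4 or RPMI 1640.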

Activity calls are given as the source filed them. No cut-off for these calls is given here.

On to `CC[C@H]1OC(=O)[C@H](C)[C@@H](O[C@H]2C[C@@](C)(OC)[C@@H](O)[C@H](C)O2)[C@H](C)[C@@H](O[C@@H]2O[C@H](C)C[C@H](N(C)C)[C@H]2O)[C@](C)(OC)C[C@@H](C)C(=O)[C@H](C)[C@@H](O)[C@]1(C)O` [CLARITHROMYCIN], for which the Activity in assay [1] is reported as 67.7%; in assay [2], 31.5%; in assay [4] it was 33.7%; in assay [5] it was 13.3%; in [6], 1.1%; in assay [10] it was 39%. Besides, in assay [3], the viability at 2.5 µM was found to be 49.8%. Further, the inhibition result in assay [7] and in [9] was “Active” each time. The inhibition entry in assay [8] is “inactive”.
On to `O=c1c(O)c(-c2ccc(O)c(O)c2)oc2cc(O)cc(O)c12` [QUERCETIN], for which the inhibition entry in assay [11] and in [8] was “inactive” in each case. The viability at 2.5 µM in assay [3] is 58.8%. The Activity in assay [4] is reported as 27%; in [5], 15.4%; in assay [6], 1%; in assay [10], 26.6%. Further, in [9], the inhibition result is “Active”.
